Screening data: PubChem BioAssay, several laboratories
Sampled rows, rich in hits. Any-hit rate of the full collection: about 1.4%.
Thrombin inh: blocks human thrombin protease activity; P00734; alpha-thrombin, Boc-VPR-AMC fluorogenic substrate cleavage; inhibition, % at 5 µM; 220,000 tested, 0.26% active; AID 1046;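 active = inhibition at or above 40%; inactive = inhibition below 40%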;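 note: 0% = enzyme with no compound and 100% = wells without enzyme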
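Material: human alpha-thrombin enzyme / Medium: pH 7.5 Tris (50 mM) with NaCl 150 mM, Tween 20 0.05% / Compound: single-point dosing at 5 µM, 0.2% DMSO / Incubation: enzyme reaction carried out at room temperature / Detection: AMC fluorescence, 355/460 nm / Read-out basis: percent inhibition scaled between no-compound controls and no-enzyme blanks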
Furin inhibitor: inhibitors of human furin. AID 463115. 220,000 tested, 0.061% active. inhibition, % at 20 µM or 30 µM. purified furin, fluorogenic substrate cleavage; in the data active = inhibition above about 25%
FXIIa inh: blocks human coagulation factor XIIa protease activity; 220,000 tested, 0.3% active; AID 800; P00748; inhibition, % at 5 µM; purified FXIIa, Boc-QGR-AMC fluorogenic substrate, 2 h; in the data active = inhibition above about 40%;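 note: 0% = enzyme with no compound and 100% = blank without enzyme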
FXIa inh: inhibitors of human coagulation factor XIa; purified FXIa, Boc-Glu-Ala-Arg-AMC fluorogenic substrate; P03951; inhibition, % at 5 µM; 220,000 tested, 0.14% active;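 active = inhibition of at least 40%; inactive = inhibition below 40%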;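 note: fluorescence of freed AMC excited at 355 nm; 0% = enzyme without compound and 100% = no enzyme blank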
KLK5 inh: inhibitors of human kallikrein 5; Q9Y337; recombinant hK5, fluorogenic AMC substrate cleavage; inhibition, % at 5 µM; 210,000 tested, 0.59% active; AID 873;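 active = inhibition of 40% or more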;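 note: 0% = enzyme controls without compound and 100% = no-enzyme blanks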
Target sequence (Q9Y337 67-293 limits assumed): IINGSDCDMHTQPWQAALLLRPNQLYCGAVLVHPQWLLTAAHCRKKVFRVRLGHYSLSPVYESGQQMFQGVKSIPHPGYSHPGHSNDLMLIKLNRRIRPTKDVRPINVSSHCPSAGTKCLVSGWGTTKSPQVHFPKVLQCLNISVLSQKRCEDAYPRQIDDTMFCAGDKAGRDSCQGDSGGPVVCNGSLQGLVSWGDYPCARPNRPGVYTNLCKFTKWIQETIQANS
m-calpain inh: calpain II (pig) inhibition; 220,000 tested, 0.37% active; AID 1236; inhibition, % at 16 µM; purified calpain II, fluorogenic peptide substrate, 30 min;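 active = inhibition above about 50%, limit read from the data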
* hit, by the source's call.

`Cc1ccc(-n2nnnc2SCC(=O)N2CCc3ccccc3C2)cc1` gave Thrombin inh 4, Furin inhibitor -17, FXIIa inh 5, FXIa inh 7, KLK5 inh -21 and m-calpain inh 39.
For ClCC1=Nc2cccc3cccc(c23)N1 the results were Thrombin inh -5, Furin inhibitor -12, FXIIa inh 0, FXIa inh -2, KLK5 inh -3 and m-calpain inh 13.
`CC(=O)Nc1ccc(S(=O)(=O)Nc2nc3ccc([N+](=O)[O-])cc3s2)cc1` gave Thrombin inh -13, Furin inhibitor -12, FXIIa inh 8, FXIa inh -2, KLK5 inh 5 and m-calpain inh -27.
`COC(=O)c1nc(NC(C)=O)n[nH]1` gave Thrombin inh 25, Furin inhibitor -6, FXIIa inh 48*, FXIa inh 0, KLK5 inh 5 and m-calpain inh 4.
O=C(Nc1ccc(F)cc1F)c1ccc(-n2cccn2)nc1 was read as Thrombin inh -2, Furin inhibitor -16, FXIIa inh 4, FXIa inh -4, KLK5 inh 0 and m-calpain inh -13.
For Clc1ccc2oc(-c3ccccc3)cc(=NCCCN3CCOCC3)c2c1 the results were Thrombin inh 52*, Furin inhibitor 12, FXIIa inh 17, FXIa inh 10, KLK5 inh 34 and m-calpain inh -1.
Screening Cc1ccc(C(=O)N2CCN(c3cnn(C)c(=O)c3Cl)CC2)cc1 returned Thrombin inh 18, Furin inhibitor 2, FXIIa inh 18, FXIa inh 1, KLK5 inh 32 and m-calpain inh 19.
`O=C(C1Cc2ccccc2CN1S(=O)(=O)c1cccs1)N1CCCCC1` (stereo not given) gave Thrombin inh -1, Furin inhibitor 28*, FXIIa inh 12, FXIa inh -1, KLK5 inh -12 and m-calpain inh 17.
Screening Cc1ccc(C(=O)NCCCNc2ccccc2[N+](=O)[O-])cc1 returned Thrombin inh -14, Furin inhibitor -12, FXIIa inh 2, FXIa inh -2, KLK5 inh 1 and m-calpain inh 51*.
`Cc1ccc(/C=N\Nc2nc3ccc(Cl)cc3[nH]2)o1` gave Thrombin inh 4, Furin inhibitor -6, FXIIa inh 52*, FXIa inh 20, KLK5 inh -79 and m-calpain inh 14.
CC(/C=C/c1ccccc1)=N/NC(=O)c1cnccn1 was read as Thrombin inh 3, Furin inhibitor 27*, FXIIa inh 11, FXIa inh 4, KLK5 inh -9 and m-calpain inh -15.
`COc1ccc(N(C(=O)Cn2nnc(-c3ccc(Cl)cc3)n2)C(C(=O)NCC2CCCO2)c2ccc(C)cc2)cc1` (stereo not given) gave Thrombin inh -11, Furin inhibitor -32, FXIIa inh 12, FXIa inh -3, KLK5 inh -7 and m-calpain inh 27.
`Cc1cc(/C(N)=N/OC(=O)c2cccc(Cl)c2)no1` gave Thrombin inh 5, Furin inhibitor -21, FXIIa inh 17, FXIa inh -3, KLK5 inh -2 and m-calpain inh -9.
Screening COCc1nc2ccccc2n1Cc1ccccc1 returned Thrombin inh -2, Furin inhibitor -8, FXIIa inh -2, FXIa inh -4, KLK5 inh -21 and m-calpain inh 34.
For CCc1ccc(NCCC(=O)c2ccc(Cl)cc2)cc1 the results were Thrombin inh 1, Furin inhibitor -8, FXIIa inh 17, FXIa inh 3, KLK5 inh -10 and m-calpain inh -4.
For Cc1nc(Cl)c(C#N)cc1-c1ccccc1 the results were Thrombin inh 28, Furin inhibitor -22, FXIIa inh 18, FXIa inh 12, KLK5 inh 57* and m-calpain inh 15.
For CC(c1ccccc1)N1C(=O)/C(=C/c2ccncc2)SC1=S (stereo not given) the results were Thrombin inh -13, Furin inhibitor -12, FXIIa inh 3, FXIa inh 1, KLK5 inh 1 and m-calpain inh -36.
COc1ccc(NC(=O)CC2C(=O)N(C)C(=S)N2Cc2ccncc2)cc1 (stereo not given) was read as Thrombin inh 5, Furin inhibitor -32, FXIIa inh 4, FXIa inh 0, KLK5 inh -12 and m-calpain inh 15.
`CCC1CCCCN1C(=S)Nc1cccc(S(=O)(=O)N(C)C)c1` (stereo not given) gave Thrombin inh -2, Furin inhibitor -27, FXIIa inh 7, FXIa inh 0, KLK5 inh 49* and m-calpain inh 0.
Screening CCCCCC(=O)Nc1cccc(C2=NOC3(C2)C[C@@H](C(N)=O)N(C(=O)c2cc([N+](=O)[O-])cc([N+](=O)[O-])c2C)C3)c1 (stereo not given in full) returned Thrombin inh 14, Furin inhibitor -1, FXIIa inh 24, FXIa inh 40*, KLK5 inh 14 and m-calpain inh -11.
`CC(C)(C)C(=O)CSc1ncnc2c1cnn2-c1ccccc1` gave Thrombin inh -5, Furin inhibitor -3, FXIIa inh 19, FXIa inh 43*, KLK5 inh 24 and m-calpain inh 20.
CC(C)c1nc2c(c(=O)c3ccccc3n2C)c(=O)n1CCc1ccccc1 was read as Thrombin inh -2, Furin inhibitor -5, FXIIa inh 11, FXIa inh 5, KLK5 inh -7 and m-calpain inh 18.
For CC(C)(C)c1ccc(OCC(=O)N2CCCCCC2)c(Br)c1 the results were Thrombin inh -1, Furin inhibitor -7, FXIIa inh 3, FXIa inh -2, KLK5 inh -4 and m-calpain inh 38.
For O=[N+]([O-])c1ccc(OCC(O)CN2CCN(c3ccccc3F)CC2)cc1 (stereo not given) the results were Thrombin inh -9, Furin inhibitor -11, FXIIa inh 7, FXIa inh -4, KLK5 inh -4 and m-calpain inh 57*.
Cc1cccc(/N=C/C2=C(O)CC(C)(C)CC2=O)n1 was read as Thrombin inh -1, Furin inhibitor 46*, FXIIa inh 8, FXIa inh 2, KLK5 inh 3 and m-calpain inh -9.
Screening O=C(CSc1ncnc2c1oc1ccccc12)Nc1ccccc1C(F)(F)F returned Thrombin inh 24, Furin inhibitor -25, FXIIa inh 18, FXIa inh 17, KLK5 inh 47* and m-calpain inh 6.
Screening Cc1nc(NCCc2ccccc2F)c(C#N)c(C)c1[N+](=O)[O-] returned Thrombin inh 46*, Furin inhibitor -17, FXIIa inh 25, FXIa inh 14, KLK5 inh 25 and m-calpain inh 16.
`O=C(Nc1ccc(F)cc1F)c1ccc(-n2cncn2)nc1` gave Thrombin inh 44*, Furin inhibitor -20, FXIIa inh 6, FXIa inh -3, KLK5 inh -5 and m-calpain inh 37.
Screening O=C1COc2ccc(C(=O)COC(=O)CNC(=O)c3ccco3)cc2N1 returned Thrombin inh -25, Furin inhibitor -24, FXIIa inh 3, FXIa inh -10, KLK5 inh -8 and m-calpain inh -21.
`O=S(=O)(c1cccc(F)c1)N1CCN(C(=S)NCc2ccccc2)CC1` gave Thrombin inh -12, Furin inhibitor -1, FXIIa inh 6, FXIa inh -1, KLK5 inh 0 and m-calpain inh -3.
